ChEMBL document CHEMBL5661984, “Allosteric ligands for the pharmacologically dark receptors GPR68 and GPR65” (Nature, 2015)
The source made the active and inactive calls. The rule behind the calls is not given here.

Columns and labels:
[1] = molecular target: T1, G-protein coupled receptor 68 (Homo sapiens, UniProt Q15743); assay: Binding affinity to GPR68 expressed in human HEK293T cells assessed as cAMP production in presence of H+ proton by Split-luciferase based luminescence counter analysis; format: cell-based; settings: filed as positive allosteric modulator
T1 sequence (Q15743 whole entry): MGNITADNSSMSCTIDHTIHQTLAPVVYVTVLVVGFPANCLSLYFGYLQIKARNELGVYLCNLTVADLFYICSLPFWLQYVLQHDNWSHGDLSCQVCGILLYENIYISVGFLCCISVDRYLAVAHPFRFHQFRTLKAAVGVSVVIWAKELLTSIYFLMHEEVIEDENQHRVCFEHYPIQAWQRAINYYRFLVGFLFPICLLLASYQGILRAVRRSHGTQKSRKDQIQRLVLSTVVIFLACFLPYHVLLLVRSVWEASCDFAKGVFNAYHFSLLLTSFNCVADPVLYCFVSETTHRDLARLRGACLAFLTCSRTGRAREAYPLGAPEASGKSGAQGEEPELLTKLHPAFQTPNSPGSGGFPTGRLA
In short: (§1)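 Proton concentration-response of GPR68 (wild type or E160A/K/Q, R189L/M, H269F mutants) in transiently transfected HEK293-T cells. Read-out: GloSensor cAMP, with luciferin loading 90 min at 37°C at pH 8.4. Run with and without increasing modulator concentrations; 20 min at room temperature before luminescence. Proton KA fixed to the proton EC50 without modulator. KB, τA, α, β fitted globally with an operational allosteric model. n=4.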

[2] = molecular target: T1, G-protein coupled receptor 68; assay: Positive allosteric modulator activity at GPR68 expressed in human HEK293T cells assessed as cAMP production in presence of H+ proton by Split-luciferase based luminescence counter analysis (reference value: 26.4 to 43.8 %); format: functional, cell-based; in short: as §1
[3] = molecular target: T1, G-protein coupled receptor 68; assay: Positive allosteric modulator activity at GPR68 expressed in human HEK293T cells assessed as cAMP production in presence of H+ proton by Split-luciferase based luminescence counter analysis (reference value: 6.53 to 6.72); format: functional, cell-based
[4] = molecular target: C-X-C chemokine receptor type 4 (Homo sapiens) (UniProt P61073); assay: Agonist activity against CXCR4 receptor (unknown origin) transfected in human HEK293T cells at 10 uM incubated for 15 mins in presence of CXCL12 by luminescence counter analysis; format: functional, cell-based
Chain of C-X-C chemokine receptor type 4 (Homo sapiens) (P61073 whole entry): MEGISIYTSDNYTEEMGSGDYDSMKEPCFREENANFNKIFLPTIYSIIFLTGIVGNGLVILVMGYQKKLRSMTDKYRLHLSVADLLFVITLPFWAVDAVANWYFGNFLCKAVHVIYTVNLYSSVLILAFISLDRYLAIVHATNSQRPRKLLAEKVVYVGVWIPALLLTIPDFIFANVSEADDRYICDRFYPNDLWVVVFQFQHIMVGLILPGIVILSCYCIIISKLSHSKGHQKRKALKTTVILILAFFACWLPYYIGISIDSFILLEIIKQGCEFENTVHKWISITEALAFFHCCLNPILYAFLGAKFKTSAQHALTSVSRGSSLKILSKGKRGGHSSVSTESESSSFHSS
In short: (§2)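 HEK293-T cells transiently transfected with CXCR4 and the GloSensor cAMP reporter, plated in DMEM with 1% dialyzed FBS. Test compound at 10 μM in 20 mM HEPES/HBSS, pH 7.4, 15 min at room temperature. Agonist mode: luciferin (4 mM final) plus 200 nM isoproterenol added, 20 min. Antagonist mode: compound 10 min, then reference agonist at EC80 for 10 min, then luciferin/isoproterenol. Luminescence read. CXCL12 (1 or 3 μM) is the agonist control and AMD3100 (10 μM) the antagonist control. n=2.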

[5] = molecular target: T1, G-protein coupled receptor 68; assay: Positive allosteric modulator activity at HA-tagged GPR68 expressed in human HEK293T cells assessed as activation of PKA at pH 7.4 by immunoblotting analysis; format: cell-based; settings: filed as positive allosteric modulator
In short: (§3)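 HEK293 cells stably expressing N-terminal HA-tagged human GPR68 (vector-only line as control), selected with 250 μg/ml G418. Confluent cells were switched to Hams-F12 at pH 8.0 or 7.4 for 1 h, then given vehicle or 50 μM compound for 10 min. Lysate immunoblots were probed for HA, total VASP, p-p42/p44 and β-actin, read with infrared-fluorophore secondaries.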

[6] = molecular target: G-prodeshotein coupled receptor 4 (Homo sapiens) (UniProt P46093); assay: Positive allosteric modulator activity at human GPR4 expressed in yeast assessed as Gq-yeast growth stimulation at 10 uM by microplate reader analysis
Chain of G-prodeshotein coupled receptor 4 (Homo sapiens) (P46093 whole entry, looked up): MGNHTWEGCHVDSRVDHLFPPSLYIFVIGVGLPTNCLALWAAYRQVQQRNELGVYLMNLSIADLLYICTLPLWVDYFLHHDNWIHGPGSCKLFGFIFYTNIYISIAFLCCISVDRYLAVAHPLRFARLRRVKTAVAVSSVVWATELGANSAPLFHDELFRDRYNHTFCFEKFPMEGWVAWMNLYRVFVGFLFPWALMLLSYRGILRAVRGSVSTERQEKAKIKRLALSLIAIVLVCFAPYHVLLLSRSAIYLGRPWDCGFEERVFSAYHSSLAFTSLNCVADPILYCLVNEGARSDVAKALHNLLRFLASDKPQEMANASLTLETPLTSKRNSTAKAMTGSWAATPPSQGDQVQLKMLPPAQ
In short: (§4)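 Gq-coupled yeast strain expressing receptor, in SD-His-Ura medium (pH 5.4) with 3-amino-1,2,4-triazole at a level giving moderate ligand-free growth (OD 0.2–0.6). Compound at 10 μM final, in triplicate. Starting OD600 0.02; growth 2–5 days at 30°C, read as OD600. Values are 100 × (well OD600 − plate median), given as % growth stimulation, mean ± SEM of three wells.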

[7] = molecular target: T1, G-protein coupled receptor 68; assay: Positive allosteric modulator activity at human GPR68 expressed in yeast assessed as Gq-yeast growth stimulation at 10 uM by microplate reader analysis; settings: filed as positive allosteric modulator; in short: as §4
[8] = molecular target: C-X-C chemokine receptor type 4 (Homo sapiens) (UniProt P61073); assay: Antagonist activity against CXCR4 receptor (unknown origin) transfected in human HEK293T cells at 10 uM incubated for 15 mins in presence of AMD3100 by luminescence counter analysis; format: functional, cell-based; in short: as §2
[9] = molecular target: G-protein coupled receptor 65 (Homo sapiens, UniProt Q8IYL9); assay: Positive allosteric modulator activity at human GPR65 expressed in yeast assessed as Gq-yeast growth stimulation at 10 uM by microplate reader analysis; in short: as §4
Chain of G-protein coupled receptor 65 (Q8IYL9 whole entry): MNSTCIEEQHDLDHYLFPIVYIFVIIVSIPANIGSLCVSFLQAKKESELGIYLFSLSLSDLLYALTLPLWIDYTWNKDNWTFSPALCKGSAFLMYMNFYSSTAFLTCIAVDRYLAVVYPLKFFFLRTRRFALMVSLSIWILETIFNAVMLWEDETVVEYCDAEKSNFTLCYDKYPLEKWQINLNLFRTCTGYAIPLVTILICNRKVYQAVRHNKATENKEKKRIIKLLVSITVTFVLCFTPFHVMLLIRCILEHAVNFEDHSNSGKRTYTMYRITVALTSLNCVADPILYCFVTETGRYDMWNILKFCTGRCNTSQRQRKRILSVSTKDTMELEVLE

[10] = molecular target: T1, G-protein coupled receptor 68; assay: Positive allosteric modulator activity at HA-tagged GPR68 expressed in human HEK293T cells assessed as activation of p42/p44 MAP kinase at pH 7.4 by immunoblotting analysis; format: cell-based; settings: filed as positive allosteric modulator; in short: as §3
[11] = Positive allosteric modulator activity at GPR68 R189L mutant transfected in human HEK293T cells assessed as proton-mediated calcium release at 10 uM incubated for 10 mins by Fluo-4 Direct calcium dye based FLIPR assay (reference value: 1.42 +/- 0.01 %); settings: HEK-293T, condition central nervous system disease
[12] = Positive allosteric modulator activity at GPR68 H269F mutant transfected in human HEK293T cells assessed as proton-mediated calcium release at 10 uM incubated for 10 mins by Fluo-4 Direct calcium dye based FLIPR assay (reference value: 1.57 +/- 0.01 %); settings: HEK-293T, condition central nervous system disease
[13] = Positive allosteric modulator activity at GPR68 E160K mutant transfected in human HEK293T cells assessed as proton-mediated calcium release at 10 uM incubated for 10 mins by Fluo-4 Direct calcium dye based FLIPR assay (reference value: 1.38 +/- 0.01 %); settings: HEK-293T, condition central nervous system disease
[14] = Positive allosteric modulator activity at GPR68 R189M mutant transfected in human HEK293T cells assessed as proton-mediated calcium release at 10 uM incubated for 10 mins by Fluo-4 Direct calcium dye based FLIPR assay (reference value: 6.77 +/- 0.01); format: cell-based; settings: HEK-293T
[15] = Positive allosteric modulator activity at GPR68 E160Q mutant transfected in human HEK293T cells assessed as proton-mediated calcium release at 10 uM incubated for 10 mins by Fluo-4 Direct calcium dye based FLIPR assay (reference value: 1.25 +/- 0.01 %); settings: HEK-293T, condition central nervous system disease
[16] = Positive allosteric modulator activity at GPR68 R189L mutant transfected in human HEK293T cells assessed as proton-mediated calcium release at 10 uM incubated for 10 mins by Fluo-4 Direct calcium dye based FLIPR assay (reference value: 6.85 +/- 0.02); format: cell-based; settings: HEK-293T
[17] = molecular target: T1, G-protein coupled receptor 68; assay: Positive allosteric modulator activity at GPR68 expressed in human HEK293T cells assessed as proton-mediated calcium release at 10 uM incubated for 10 mins by Fluo-4 Direct calcium dye based FLIPR assay (reference value: 1.30 %); format: functional, cell-based
[18] = Positive allosteric modulator activity at GPR68 R189M mutant transfected in human HEK293T cells assessed as proton-mediated calcium release at 10 uM incubated for 10 mins by Fluo-4 Direct calcium dye based FLIPR assay (reference value: 1.43 +/- 0.01 %); settings: HEK-293T, condition central nervous system disease
[19] = Positive allosteric modulator activity at GPR68 H269F mutant transfected in human HEK293T cells assessed as proton-mediated calcium release at 10 uM incubated for 10 mins by Fluo-4 Direct calcium dye based FLIPR assay (reference value: 6.44 +/- 0.02); format: cell-based; settings: HEK-293T
[20] = Positive allosteric modulator activity at GPR68 E160Q mutant transfected in human HEK293T cells assessed as proton-mediated calcium release at 10 uM incubated for 10 mins by Fluo-4 Direct calcium dye based FLIPR assay (reference value: 6.86 +/- 0.04); format: cell-based; settings: HEK-293T
[21] = Positive allosteric modulator activity at GPR68 E160K mutant transfected in human HEK293T cells assessed as proton-mediated calcium release at 10 uM incubated for 10 mins by Fluo-4 Direct calcium dye based FLIPR assay (reference value: 6.79 +/- 0.02); format: cell-based; settings: HEK-293T
[22] = filed as positive allosteric modulator

Compound: Nc1nc(NCc2ccccc2F)nc(-c2cccc(F)c2N)n1
- pKb [1]: 4.11

Compound: Nc1nc(NCc2ccccc2F)nc(-c2ccc(F)cc2N)n1
- pKb [1]: 4.23

Compound: Cc1ccc(-c2nc(N)nc(NCc3ccccc3)n2)c2cccnc12
- Emax [2]: 31%
- pKb [1]: 4.92
- EC50 [3]: 95.5 nM

Compound: OC1CCC(Nc2nc(-c3ccccc3)nc3[nH]ccc23)CC1 (stereo not given)
- pKb [1]: 6.2

Compound: Nc1nc(NCc2ccccc2)nc(-c2ccc(CO)cc2)n1
- pKb [1]: 4.93

Compound: COc1ccc(-c2nc(N)nc(NCc3ccccc3)n2)c(CO)c1
- pKb [1]: 4.43

Compound: Nc1nc(NCc2cccc(F)c2)nc(-c2cc(F)c(F)cc2N)n1
- pKb [1]: 4.66

Compound: Nc1nc(NCc2ccccc2)nc(-c2ccc(F)c(F)c2)n1
- Emax [2, 22]: 68.8%
- pKb [1]: 5.69
- EC50 [3]: 91.2 nM

Compound: O=C1N[C@H](c2ccccc2[N+](=O)[O-])c2c(-c3ccccc3)n[nH]c21
- Emax [2, 22]: 50.8%
- pKb [1]: 5.48
- EC50 [3]: 186 nM

Compound: Nc1nc(-c2ccc(Cl)c(Cl)c2)c(-c2ccncc2)s1
- pKb [1]: 7.51

Compound: Nc1nc(NCc2ccccc2)nc(-c2ccc(F)c(F)c2CO)n1
- pKb [1]: 3.84

Compound: Nc1nc(NCc2cccc(F)c2)nc(-c2ccc(F)cc2N)n1
- pKb [1]: 3.68

Compound: O=C1Nc2ccc(Cl)cc2C(c2ccccc2Cl)=NC1O (stereo not given)
- pKb [1]: 5.92
- Activity [4]: inactive
- Activity [5]: Active
- Activity [6]: inactive
- Activity [7]: 2
- Activity [8]: inactive
- Activity [9]: inactive
- Activity [10]: Active

Compound: COc1cc([C@H]2NC(=O)c3[nH]nc(-c4ccco4)c32)ccc1O
- Emax [2, 22]: 46.9%
- pKb [1]: 5.17
- EC50 [3]: 158 nM

Compound: O=C1CN=C(c2ccccc2F)c2cc(Cl)ccc2N1
- Activity [4]: inactive
- Activity [8]: inactive

Compound: Nc1nc(NCc2ccccc2)nc(-c2cc(F)cc(F)c2)n1
- Emax at 10 µM [11]: 1.49%
- Emax at 10 µM [12]: 1.63%
- Emax at 10 µM [13]: 1.38%
- Emax [2, 22]: 70.7%
- EC50 [14]: 141 nM
- Emax at 10 µM [15]: 1.11%
- EC50 [16]: 105 nM
- Emax [17]: 1.24%
- Emax at 10 µM [18]: 1.41%
- EC50 [19]: 324 nM
- EC50 [20]: 102 nM
- EC50 [21]: 141 nM
- EC50 [3]: 110 nM

Compound: Nc1nc(NCc2cc[nH]n2)nc(-c2ccccc2CO)n1
- pKb [1]: 5.17
